Experiments:
Cytochrome P450 2C9 = Cytochrome P450 2C9 (Homo sapiens, UniProt P11712); test: Inhibition of CYP2C9 in human liver microsomes by LC-MS/MS analysis; assay type: ADME
How it was run: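 Reversible CYP inhibition measured in human liver microsomes; metabolite formation quantified by LC/MS/MS.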

MDA-MB-231 [1] = test: Synergistic growth inhibition of human MDA-MB-231 cells assessed as combination index at 5 uM after 24 hrs in presence of paclitaxel by MTS assay; assay type: functional
How it was run: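 MDA-MB-231 human breast adenocarcinoma cells were treated with the test agent, paclitaxel, or both together, and cell growth inhibition was measured. Synergy was expressed as a combination index (CI) calculated from the growth-inhibition data.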

[2] = biological target: High affinity nerve growth factor receptor (Homo sapiens) (UniProt P04629); test: Inhibition of recombinant human N-terminal His6-tagged TrkA (440 to end residues) expressed in baculovirus infected Sf21 insect cells at 1 uM using KKKSPGEYVNIEFG as substrate in presence of [gamma-33P]-ATP or [gamma-32P]-ATP relative to control
Chain of High affinity nerve growth factor receptor (Homo sapiens) (P04629 33-796 limits assumed): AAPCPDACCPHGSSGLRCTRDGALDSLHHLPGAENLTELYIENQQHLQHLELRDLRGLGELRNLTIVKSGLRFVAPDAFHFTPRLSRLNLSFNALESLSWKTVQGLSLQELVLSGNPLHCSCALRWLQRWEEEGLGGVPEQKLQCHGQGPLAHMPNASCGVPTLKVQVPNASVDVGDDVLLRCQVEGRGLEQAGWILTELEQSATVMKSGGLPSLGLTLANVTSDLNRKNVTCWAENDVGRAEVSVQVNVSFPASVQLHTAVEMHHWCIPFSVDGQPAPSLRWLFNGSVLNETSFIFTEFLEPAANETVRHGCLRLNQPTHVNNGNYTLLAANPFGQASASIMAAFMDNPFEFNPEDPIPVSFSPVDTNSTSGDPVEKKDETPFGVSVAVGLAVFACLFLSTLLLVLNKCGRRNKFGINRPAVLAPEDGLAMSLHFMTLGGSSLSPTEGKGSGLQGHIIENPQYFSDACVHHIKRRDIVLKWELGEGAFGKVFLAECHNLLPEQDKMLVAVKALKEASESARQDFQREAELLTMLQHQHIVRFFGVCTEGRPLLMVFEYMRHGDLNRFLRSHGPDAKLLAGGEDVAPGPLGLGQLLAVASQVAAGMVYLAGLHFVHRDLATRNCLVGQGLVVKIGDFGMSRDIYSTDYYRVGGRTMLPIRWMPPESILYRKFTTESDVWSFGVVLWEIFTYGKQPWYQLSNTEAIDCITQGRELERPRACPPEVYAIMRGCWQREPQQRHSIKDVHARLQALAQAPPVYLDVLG

MDA-MB-231 [3] = test: Inhibition of paclitaxel-induced FMS expression in human MDA-MB-231 cells by Western blot analysis; assay type: functional, cell-based
[4] = biological target: Ephrin type-B receptor 4 (Homo sapiens) (UniProt P54760); test: Inhibition of recombinant human N-terminal His6-tagged EphB4 (561 to end residues) expressed in baculovirus infected Sf21 insect cells using poly (Glu, Tyr) (4:1) as substrate in presence of [gamma-33P]-ATP or [gamma-32P]-ATP relative to control; details: concentration not given here
Chain of Ephrin type-B receptor 4 (Homo sapiens) (P54760 whole entry): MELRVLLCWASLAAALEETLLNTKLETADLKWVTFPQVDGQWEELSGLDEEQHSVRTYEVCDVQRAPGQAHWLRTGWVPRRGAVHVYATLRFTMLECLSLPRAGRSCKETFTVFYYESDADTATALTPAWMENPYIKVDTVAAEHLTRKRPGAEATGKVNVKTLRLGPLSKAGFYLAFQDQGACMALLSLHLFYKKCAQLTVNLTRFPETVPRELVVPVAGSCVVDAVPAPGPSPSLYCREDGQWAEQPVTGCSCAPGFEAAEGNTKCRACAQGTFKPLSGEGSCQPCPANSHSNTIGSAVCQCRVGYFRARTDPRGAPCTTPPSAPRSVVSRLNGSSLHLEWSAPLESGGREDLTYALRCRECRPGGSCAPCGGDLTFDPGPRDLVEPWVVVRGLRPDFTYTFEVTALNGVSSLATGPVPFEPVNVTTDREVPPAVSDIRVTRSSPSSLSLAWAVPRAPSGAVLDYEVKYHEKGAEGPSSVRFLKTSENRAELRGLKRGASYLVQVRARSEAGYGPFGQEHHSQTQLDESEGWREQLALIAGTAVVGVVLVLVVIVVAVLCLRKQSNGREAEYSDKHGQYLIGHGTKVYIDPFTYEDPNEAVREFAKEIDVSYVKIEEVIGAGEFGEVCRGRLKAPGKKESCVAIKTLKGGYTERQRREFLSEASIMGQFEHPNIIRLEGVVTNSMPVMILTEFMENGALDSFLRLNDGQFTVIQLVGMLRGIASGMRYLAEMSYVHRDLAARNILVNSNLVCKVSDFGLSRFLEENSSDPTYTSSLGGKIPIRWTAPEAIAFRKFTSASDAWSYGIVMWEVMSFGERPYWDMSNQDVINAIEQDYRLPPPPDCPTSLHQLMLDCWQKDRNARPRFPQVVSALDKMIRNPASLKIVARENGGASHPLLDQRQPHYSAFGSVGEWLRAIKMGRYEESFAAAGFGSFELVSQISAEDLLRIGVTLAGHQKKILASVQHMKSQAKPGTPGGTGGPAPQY

[5] = biological target: Tyrosine-protein kinase ABL1 (Homo sapiens) (UniProt P00519); test: Inhibition of recombinant human N-terminal His6-tagged Abl (27 to end residues) expressed in baculovirus infected Sf21 insect cells at 1 uM using Abltide as substrate in presence of [gamma-33P]-ATP or [gamma-32P]-ATP relative to control
Chain of Tyrosine-protein kinase ABL1 (Homo sapiens) (P00519 whole entry): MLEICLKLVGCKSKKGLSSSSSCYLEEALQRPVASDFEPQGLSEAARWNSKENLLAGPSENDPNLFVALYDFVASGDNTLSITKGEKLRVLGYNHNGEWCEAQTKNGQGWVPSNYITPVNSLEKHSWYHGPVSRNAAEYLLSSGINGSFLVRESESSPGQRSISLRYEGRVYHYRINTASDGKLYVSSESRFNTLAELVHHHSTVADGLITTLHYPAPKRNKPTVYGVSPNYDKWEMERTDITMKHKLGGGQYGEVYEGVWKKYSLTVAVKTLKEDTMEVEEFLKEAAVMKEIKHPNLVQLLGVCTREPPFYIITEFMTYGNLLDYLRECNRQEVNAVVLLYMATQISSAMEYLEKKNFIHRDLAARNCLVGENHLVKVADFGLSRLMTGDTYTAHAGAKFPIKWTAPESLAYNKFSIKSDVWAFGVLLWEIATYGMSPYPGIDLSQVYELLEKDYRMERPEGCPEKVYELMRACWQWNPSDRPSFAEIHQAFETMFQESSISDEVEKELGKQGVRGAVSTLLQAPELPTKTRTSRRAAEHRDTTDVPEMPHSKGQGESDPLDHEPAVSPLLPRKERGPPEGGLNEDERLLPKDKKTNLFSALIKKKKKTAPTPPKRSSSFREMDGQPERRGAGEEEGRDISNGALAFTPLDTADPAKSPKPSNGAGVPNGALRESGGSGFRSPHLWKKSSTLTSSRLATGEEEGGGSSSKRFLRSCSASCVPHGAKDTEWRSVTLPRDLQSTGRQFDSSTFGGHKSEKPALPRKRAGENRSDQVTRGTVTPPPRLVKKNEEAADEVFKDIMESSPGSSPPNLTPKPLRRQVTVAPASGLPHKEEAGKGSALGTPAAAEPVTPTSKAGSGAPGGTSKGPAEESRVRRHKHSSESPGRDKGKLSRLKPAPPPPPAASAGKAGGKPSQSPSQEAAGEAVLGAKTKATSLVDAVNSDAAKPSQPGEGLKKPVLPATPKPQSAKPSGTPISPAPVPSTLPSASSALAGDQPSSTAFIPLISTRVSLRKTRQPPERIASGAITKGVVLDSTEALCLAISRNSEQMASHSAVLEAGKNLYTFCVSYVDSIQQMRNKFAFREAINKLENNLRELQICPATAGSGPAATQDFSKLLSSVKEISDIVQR

Chain of Cytochrome P450 2C9 (P11712 whole entry): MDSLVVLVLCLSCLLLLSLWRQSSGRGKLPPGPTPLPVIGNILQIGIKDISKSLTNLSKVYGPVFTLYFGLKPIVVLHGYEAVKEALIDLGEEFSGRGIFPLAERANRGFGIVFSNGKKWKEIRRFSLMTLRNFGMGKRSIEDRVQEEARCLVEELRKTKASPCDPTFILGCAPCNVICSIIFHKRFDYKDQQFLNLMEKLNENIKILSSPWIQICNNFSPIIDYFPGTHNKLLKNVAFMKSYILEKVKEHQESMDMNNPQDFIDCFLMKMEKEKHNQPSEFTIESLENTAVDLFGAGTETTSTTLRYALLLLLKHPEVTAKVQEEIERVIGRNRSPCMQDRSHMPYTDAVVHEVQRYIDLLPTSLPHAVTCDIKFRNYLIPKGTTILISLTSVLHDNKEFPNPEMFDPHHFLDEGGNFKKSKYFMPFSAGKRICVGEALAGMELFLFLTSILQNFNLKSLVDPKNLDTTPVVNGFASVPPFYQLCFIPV

SMILES: Cc1cccc(Cn2nc(C)c3c(NC(=O)c4csc5c(N)ncnc45)cccc32)n1
- IC50 (Cytochrome P450 2C9): > 20 µM
- CI (MDA-MB-231 [1]): <0.1
- inhibition [2]: 27%
- inhibition (MDA-MB-231 [3]): Dose-dependent effect
- inhibition [4]: 2%
- inhibition [5]: 35%
